Source: PubChem (several laboratories)
HSF-1 act: increases HSF-1 driven luciferase reporter signal; activation, % at 9 µM; NIH3T3-HGL HSF-1 luciferase reporter, MG132, 8 h; 100% = twice DMSO control signal; AID 504408; 1.7% of 300,000 active;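 active = mean replicate activation of at least 50% with a set share of replicates each reaching 50%; inconclusive = only one of those two conditions met; inactive = mean below 50% and too few replicates reaching it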;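 also: 0% = median of the neutral control wells and 100% = twice that signal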
GPR7 antag: antagonists of human GPR7 (neuropeptides B/W receptor 1) | GPR7-expressing cells, fluorescence antagonist assay | inhibition, % at 4.4 µM | 1.1% of 290,000 active | P48145; in the data active = inhibition above about 16%, passing the limit was not always enough;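 also: cells stimulated with the agonist NPW; 0% = agonist with vehicle and 100% = vehicle without agonist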
Target sequence (P48145 whole entry, looked up): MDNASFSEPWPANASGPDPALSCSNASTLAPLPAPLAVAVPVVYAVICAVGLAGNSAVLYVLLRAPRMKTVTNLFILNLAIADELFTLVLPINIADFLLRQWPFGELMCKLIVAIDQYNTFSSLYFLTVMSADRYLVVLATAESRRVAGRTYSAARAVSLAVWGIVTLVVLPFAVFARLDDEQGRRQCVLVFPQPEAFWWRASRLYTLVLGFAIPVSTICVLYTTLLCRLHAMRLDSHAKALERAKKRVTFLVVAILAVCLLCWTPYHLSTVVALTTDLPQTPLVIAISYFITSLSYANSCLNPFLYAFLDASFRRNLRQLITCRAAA
HSF1 inh: HSF1 inhibition; activity change, negative = inhibition, % at 7.5 µM (by protocol); NIH3T3-HGL HSE-luciferase, MG132-induced, luminescence 8 h; stronger effect = lower value; AID 2098; 0.77% of 300,000 active;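 active = more than half of replicate wells show activity change below -50%, luminescence cut by over half; inconclusive = some wells, but at most half, below -50%; inactive = no replicate well below -50%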;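 also: luciferase reports HSF-1 transcriptional activity via heat shock element; 0% = median of DMSO wells and -100% = zero luminescence signal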
697 NFkB inh: lowers PMA/ionomycin-induced NF-kB signal in 697 B cells; 697 B-cell NF-kB luciferase reporter, 16 h; inhibition, % at 4 µM; 0.33% of 330,000 active; AID 435022; in the data active = inhibition above about 35%
T cruzi inh: T. cruzi replication inhibition; T. cruzi beta-gal in NIH3T3, luminescence, 90 h; inhibition, % (test concentration not listed); 1.4% of 300,000 active;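 active = mean inhibition across valid replicates above about 55%, limit read from the data; inconclusive = mean below that limit but half or more replicates reach it; inactive = mean below it, under half of replicates reach it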;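 also: signal also drops with host cell toxicity which is not excluded here; 0% = plate median of DMSO wells and 100% = zero luminescence signal; higher percent means less beta-gal luminescence so fewer parasites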
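Assay system: NIH/3T3 fibroblasts plus reporter T. cruzi. Amount: NIH/3T3 cells, 5,000 per well. Buffer or medium: DMEM, 2% fetal bovine serum. Doses: compound pinned at 50 nL/well, DMSO. Schedule: ≥90 h infection period, 3 h prior cell attachment. Signal: luminescent β-galactosidase signal after 60 min lysis. Read-out: parasite load inhibition, %.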
Jurkat NFkB inh: lowers PMA/ionomycin-induced NF-kB signal in Jurkat cells; PMA/ionomycin-induced NF-kB luciferase reporter, luminescence; inhibition, % at 4 µM; 0.53% of 330,000 active; AID 435003; in the data active = inhibition above about 50%
GPR7 antag conf: human GPR7 antagonism, confirmation assay; GPR7-expressing cells, calcium fluorescence antagonist mode; inhibition, % at 4.4 µM; 52% of 2,400 active; AID 1952; shares compounds with GPR7 antag; in the data active = inhibition above about 24%;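 also: stimulated with the GPR7 agonist NPW; 0% = agonist plus vehicle and 100% = vehicle alone without agonist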
MCHR1 antagonist: antagonizes human MCHR1, a GPR7 antagonist counter-screen | shares compounds with GPR7 antag | MCHR1-expressing cells, fluorescence antagonist assay | inhibition, % at 4.4 µM | 62% of 2,400 active | AID 2148; in the data active = inhibition above about 22%;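 also: 0% = vehicle with agonist and 100% = vehicle without agonist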
Active calls of the source: *; ? = inconclusive; / = no result shown. Sampled rows, rich in hits. Any-hit rate of the full collection: about 4.8%.

SMILES	HSF-1 act	GPR7 antag	HSF1 inh	697 NFkB inh	T cruzi inh	Jurkat NFkB inh	GPR7 antag conf	MCHR1 antagonist
COc1ccc(NS(=O)(=O)c2cccc3ccccc23)cc1	11.6	/	2.4	-13.5	-5.2	3.8	/	/
Cc1cc(NC(=O)CN(C)S(=O)(=O)c2cnc[nH]2)ccc1Br	16.7	3.9	8.3	1.6	-19.0	-1.7	/	/
Cc1c(NC(=O)c2cc(-c3ccccc3)nc3ccccc23)c(=O)n(-c2ccccc2)n1C	/	/	/	-1.0	/	-12.1	/	/
COC(=O)Cc1ccc(NC(=S)N2CCN(c3ccc(OC)cc3)CC2)cc1	-4.4	-3.3	-3.5	5.5	-12.8	10.1	/	/
Cc1cccc(C)c1OCC(=O)Nc1ccc2c(c1)C(=O)NC2=O	-0.2	32.5*	-3.2	-3.3	-7.9	-0.1	27.2*	28.8*
Cc1occc1C(=O)NNC(=O)CN1C(=O)NC(C)(c2ccccc2)C1=O (stereo not drawn)	7.2	/	0.3	-27.6	-3.6	-2.7	/	/
Cc1sc2nc(CSc3ccccc3)nc(N3CCC(C(N)=O)CC3)c2c1C	11.2	5.0	4.0	8.0	19.0	7.3	/	/
Cc1noc(C)c1COc1ccccc1C(=O)N1CCN(c2cccc(Cl)c2)CC1	/	/	/	-30.9	/	45.9	/	/
COC(=O)Cc1ccc(NC(=S)N2CCN(C)CC2)cc1	33.2	33.9*	8.3	3.6	-6.0	-4.6	-6.1	13.0
CC(C)(C)c1nnc2sc(SCC(=O)N3CCCCC3)nn2c1=O	/	/	/	-6.2	/	-0.1	/	/
O=C1c2ccccc2NC(c2ccco2)N1/N=C/c1ccco1 (stereo not drawn)	21.4	-3.8	12.2	-13.7	-1.7	-21.4	/	/
Cc1ccc(C(=O)OCC(=O)c2c[nH]c3ccccc23)cc1NC(=O)c1ccco1	1.6	2.9	3.1	3.1	-2.7	-0.7	/	/
CCN(CC(=O)NCc1ccc(Cl)cc1)C(=O)CSCC(=O)Nc1ccc(OC)cc1	11.2	/	8.8	9.8	-7.3	4.7	/	/
Cc1ccc2[nH]c3c(c2c1)CCc1cn[nH]c1-3	10.5	22.8*	2.5	-4.9	1.8	-15.5	8.5	24.4*
COC(=O)c1c(-c2ccc(C)cc2)csc1NC(=O)Cc1ccc(OC)c(OC)c1	21.4	-0.6	8.8	/	-10.6	/	/	/
COc1ccc(-c2nc3ccccn3c2Cl)cc1	19.7	3.3	10.2	-235.0	-4.0	-106.1	/	/
CCCCc1cc(O)c(CCCC)c(O)c1	182.1*	92.9*	127.1	-49.8	31.2	-38.1	92.5*	95.5*
Cc1coc2cc3oc(=O)c(CCC(=O)NCCCN4CCOCC4)c(C)c3cc12	9.8	42.6*	-2.6	3.5	-20.5	-11.2	-9.0	-3.8
CCc1ccccc1NC(=O)c1cc([N+](=O)[O-])ccc1N1CCOCC1	-26.5	33.1*	-16.2	-1.2	1.1	-9.0	-4.1	4.6
O=C1NC(Cc2ccccc2)c2nc3ccccc3c(=O)n2-c2ccc(Cl)cc21 (stereo not drawn)	/	/	/	15.8	/	14.0	/	/
O=C(NCCc1ccccc1)C1=CCN(S(=O)(=O)c2ccccc2)CC1	16.6	5.0	9.7	-11.2	-8.5	-7.7	/	/
COCCCNC(=S)N1CCC(NC(=O)Nc2ccc(C)cc2)CC1	12.7	21.4*	3.7	1.1	2.2	2.4	0.0	0.6
Cc1ccc(S(=O)(=O)NCCNC(=O)N2CCOCC2)cc1	-2.1	-8.3	-17.8	26.5	-14.9	-1.2	/	/
CCN1CCc2c(OCC(=O)N3CCCc4ccccc43)cccc2C1=O	9.9	1.4	3.9	1.8	2.2	5.5	/	/
CCOc1nc2c(c(=O)n(C)c(=O)n2C)n1Cc1ccccc1Cl	4.6	-5.8	0.6	-88.9	-8.9	20.3	/	/
SMILES	HSF-1 act	GPR7 antag	HSF1 inh	697 NFkB inh	T cruzi inh	Jurkat NFkB inh	GPR7 antag conf	MCHR1 antagonist
O=[N+]([O-])c1ccc(-c2csc3[n+]2CCS3)cc1	15.1	28.9*	-6.7	5.5	-19.0	-1.2	-1.4	13.8
CC(C)Cc1cc(C(=O)N2CCCC(CO)(Cc3ccc(F)cc3F)C2)n[nH]1 (stereo not drawn)	-1.3	/	0.2	8.7	11.9	-12.6	/	7.7
Cc1ccc(SCc2cn3cccnc3n2)cc1	43.9	6.7	22.5	-32.3	-4.3	-23.5	/	/
CCc1nn(CC(=O)N2CCN(CC)CC2)c(=O)c2cc3sccc3n12	-12.1	21.3*	5.5	1.8	-1.3	-5.6	-9.4	-2.6
CC(C)C(NC(=O)c1ccccc1)C(=O)NCc1ccccn1 (stereo not drawn)	-7.2	35.1*	-0.4	-4.5	-14.8	0.2	-15.5	10.6
Cc1cc(C)n(-c2nc(NCCN(C)C)c3c4c(sc3n2)CCCC4)n1	-10.3	24.2*	-2.7	-10.6	50.3	28.1	26.7*	29.9*
Cc1cccc(Cn2c(C)nc3ccc([N+](=O)[O-])cc3c2=O)c1	36.1	45.4*	29.6	-1.6	3.5	11.6	35.8*	42.9*
CCC(=O)N(CC)c1nc(-c2ccc(OC)cc2)cs1	25.5	27.3*	20.9	-63.8	5.0	-37.6	2.3	13.2
CC(C)Cc1ccc(C(C)C(=O)Nc2cccnc2)cc1 (stereo not drawn)	-2.6	54.5*	-7.0	-13.3	18.4	44.8	46.4*	68.3*
CCCC(=O)N(Cc1cc2ccccc2[nH]c1=O)c1ccccc1OC	14.9	-19.0	-4.8	-3.7	7.3	-4.0	/	/
CCN(c1ccccc1)S(=O)(=O)c1ccc(C(=O)N(CCCN(C)C)c2nc3c(C)cccc3s2)cc1	13.7	28.6*	15.9	-46.7	38.0	17.1	53.4*	52.1*
Cc1cc(S(=O)(=O)N2CCOCC2)ccc1OCC(=O)Nc1ccc(F)c(Cl)c1	22.2	7.9	1.0	15.6	10.6	5.5	/	/
OCC[C@@H]1C[C@H](O)[C@@H](O)[C@@]2(CCc3ccccc3CO2)O1	-10.9	-11.2	-10.4	-0.1	-13.2	2.4	/	/
CCN(CC)c1ccc2cc(C(N)=O)c(=O)oc2c1	15.0	-8.6	5.3	-31.4	18.2	-17.9	/	/
c1ccc2c3c([nH]c2c1)C1(CCCCC1)NCC3	4.2	10.8*	-7.5	7.4	1.1	-9.1	2.2	18.4
Cc1ccc(NCC(=O)N/N=C/c2ccc(OC(=O)c3ccco3)cc2)cc1	-5.9	30.5*	8.1	4.6	3.7	9.8	30.7*	11.2
O=S(=O)(c1cccc(Cl)c1)N1CN(CC2CCCO2)c2nc3ccccc3nc21 (stereo not drawn)	13.5	9.1	2.8	-41.2	-15.5	-7.4	/	/
CCN(CC(=O)Nc1c(F)cccc1F)C(=O)c1ccc(Cl)c(S(=O)(=O)N2CCCCC2)c1	3.0	35.1*	-2.3	-3.3	12.8	-15.0	13.4	49.5*
COc1cccc(-c2nc3ccc([N+](=O)[O-])cc3o2)c1	22.1	5.8	11.7	-110.5	-3.0	-129.9	/	/
